# Assay results reported in ChEMBL document CHEMBL1142013, “Tryptamine and homotryptamine-based sulfonamides as potent and selective inhibitors of 15-lipoxygenase” (Bioorg Med Chem Lett, 2005).
# Biological target: T1, Polyunsaturated fatty acid lipoxygenase ALOX12 (Homo sapiens, UniProt P18054)
# T1 sequence (P18054 whole entry): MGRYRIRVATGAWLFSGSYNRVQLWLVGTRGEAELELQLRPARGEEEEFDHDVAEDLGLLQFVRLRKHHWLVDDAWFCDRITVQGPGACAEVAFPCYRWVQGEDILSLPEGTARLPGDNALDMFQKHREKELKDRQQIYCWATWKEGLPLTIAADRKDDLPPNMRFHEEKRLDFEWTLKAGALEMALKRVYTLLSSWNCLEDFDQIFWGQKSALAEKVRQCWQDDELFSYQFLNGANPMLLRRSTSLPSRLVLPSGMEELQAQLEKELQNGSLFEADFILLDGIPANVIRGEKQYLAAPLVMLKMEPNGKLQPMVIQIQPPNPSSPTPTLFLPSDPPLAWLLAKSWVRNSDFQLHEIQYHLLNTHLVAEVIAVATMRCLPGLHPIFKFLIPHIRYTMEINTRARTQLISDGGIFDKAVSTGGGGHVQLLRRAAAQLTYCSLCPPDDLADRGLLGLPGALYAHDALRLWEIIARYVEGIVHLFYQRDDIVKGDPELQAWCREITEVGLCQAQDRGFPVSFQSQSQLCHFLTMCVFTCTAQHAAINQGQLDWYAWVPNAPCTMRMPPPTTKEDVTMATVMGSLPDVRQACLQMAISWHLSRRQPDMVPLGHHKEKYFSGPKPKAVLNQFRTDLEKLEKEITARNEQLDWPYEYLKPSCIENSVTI
# Test: Inhibitory concentration against human platelet-derived 12-lipoxygenase
row,IC50,Structure (SMILES)
1,1070 nM,CCCCCc1ccc(S(=O)(=O)NCCCc2c[nH]c3ccccc23)cc1
2,> 3000 nM,CCCCCc1ccc(S(=O)(=O)NCCc2c(-c3cc4ccccc4o3)[nH]c3ccccc23)cc1
3,> 10000 nM,CCCCCc1ccc(S(=O)(=O)NCCc2c(-c3ccc(OC)cc3)[nH]c3ccccc23)cc1
4,> 10000 nM,Cc1ccc(S(=O)(=O)NCCc2c(-c3cc4ccccc4o3)[nH]c3ccccc23)cc1
5,> 10000 nM,CCCCCc1ccc(S(=O)(=O)NCCc2c(-c3ccc(Cl)cc3)[nH]c3ccccc23)cc1
6,> 10000 nM,CCCCCc1ccc(S(=O)(=O)NCCc2c(-c3ccccc3)[nH]c3ccccc23)cc1
7,> 10000 nM,NNC(=O)c1ccc(S(=O)(=O)NCCc2c(-c3cc4ccccc4o3)[nH]c3ccccc23)cc1

# Biological target: T2, Polyunsaturated fatty acid lipoxygenase ALOX15 (Oryctolagus cuniculus, UniProt P12530)
# T2 sequence (P12530 whole entry): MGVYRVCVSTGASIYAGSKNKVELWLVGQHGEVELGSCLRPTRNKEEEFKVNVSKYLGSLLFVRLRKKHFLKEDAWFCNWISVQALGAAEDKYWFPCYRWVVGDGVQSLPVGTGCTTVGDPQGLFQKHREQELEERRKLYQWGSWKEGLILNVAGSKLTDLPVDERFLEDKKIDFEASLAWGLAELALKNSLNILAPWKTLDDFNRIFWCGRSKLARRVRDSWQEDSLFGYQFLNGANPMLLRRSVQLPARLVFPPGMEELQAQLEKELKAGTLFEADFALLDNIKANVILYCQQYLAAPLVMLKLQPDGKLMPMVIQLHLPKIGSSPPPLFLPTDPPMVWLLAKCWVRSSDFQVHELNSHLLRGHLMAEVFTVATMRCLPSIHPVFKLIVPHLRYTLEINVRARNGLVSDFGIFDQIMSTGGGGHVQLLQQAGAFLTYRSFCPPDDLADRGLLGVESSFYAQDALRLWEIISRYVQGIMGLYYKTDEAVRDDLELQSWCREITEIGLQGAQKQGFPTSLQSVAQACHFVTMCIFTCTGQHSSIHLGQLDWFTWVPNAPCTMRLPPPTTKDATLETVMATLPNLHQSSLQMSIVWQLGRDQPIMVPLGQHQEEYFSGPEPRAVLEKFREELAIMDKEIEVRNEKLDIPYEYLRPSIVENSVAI
# Test: Inhibitory concentration against isolated rabbit reticulocyte 15-lipoxygenase measured in the presence of linoleic acid
# Method in brief: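 15-LO was purified from reticulocytes of phenylhydrazine-treated rabbits. Linoleic acid was the substrate. In a colorimetric assay, the 13-HPODE product oxidizes Fe²⁺ under mildly acidic conditions, and IC50 is derived from this. Many values were also checked spectrophotometrically by the rate of diene formation (A₂₃₄).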
row,IC50,Structure (SMILES)
1,37 nM,CCCCCc1ccc(S(=O)(=O)NCCc2c(-c3ccc(OC)cc3)[nH]c3ccccc23)cc1
2,10 nM,Cc1ccc(S(=O)(=O)NCCc2c(-c3cc4ccccc4o3)[nH]c3ccccc23)cc1
3,32 nM,CCCCCc1ccc(S(=O)(=O)NCCc2c(-c3ccc(Cl)cc3)[nH]c3ccccc23)cc1
4,62 nM,CCCCCc1ccc(S(=O)(=O)NCCc2c(-c3ccccc3)[nH]c3ccccc23)cc1
5,89 nM,NNC(=O)c1ccc(S(=O)(=O)NCCc2c(-c3cc4ccccc4o3)[nH]c3ccccc23)cc1

# Biological target: T3, Polyunsaturated fatty acid 5-lipoxygenase (Homo sapiens, UniProt P09917)
# T3 sequence (P09917 whole entry): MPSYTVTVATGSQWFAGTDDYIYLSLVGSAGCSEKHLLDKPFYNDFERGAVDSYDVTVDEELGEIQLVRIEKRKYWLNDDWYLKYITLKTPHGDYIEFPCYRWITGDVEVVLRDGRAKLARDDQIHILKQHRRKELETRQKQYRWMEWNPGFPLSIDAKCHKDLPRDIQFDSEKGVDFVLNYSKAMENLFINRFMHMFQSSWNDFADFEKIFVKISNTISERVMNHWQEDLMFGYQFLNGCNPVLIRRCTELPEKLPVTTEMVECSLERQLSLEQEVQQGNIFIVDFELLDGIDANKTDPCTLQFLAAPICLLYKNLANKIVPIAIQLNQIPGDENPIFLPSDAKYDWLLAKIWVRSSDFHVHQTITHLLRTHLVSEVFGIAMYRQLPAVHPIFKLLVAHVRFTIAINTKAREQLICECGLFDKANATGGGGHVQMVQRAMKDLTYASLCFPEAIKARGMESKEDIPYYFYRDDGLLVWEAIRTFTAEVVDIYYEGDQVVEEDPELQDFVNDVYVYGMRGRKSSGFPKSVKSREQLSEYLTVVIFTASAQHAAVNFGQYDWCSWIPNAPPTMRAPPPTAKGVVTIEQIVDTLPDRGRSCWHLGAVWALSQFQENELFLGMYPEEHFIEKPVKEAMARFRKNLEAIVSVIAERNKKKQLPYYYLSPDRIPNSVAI
# Test: Inhibitory concentration against human 5-lipoxygenase
# Method in brief: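 Recombinant human 5-LO enzyme. Inhibition was followed by oxidation of arachidonic acid as the substrate. IC50 values were determined.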
row,IC50,Structure (SMILES)
1,> 10000 nM,CCCCCc1ccc(S(=O)(=O)NCCCc2c[nH]c3ccccc23)cc1
2,> 3000 nM,CCCCCc1ccc(S(=O)(=O)NCCc2c(-c3cc4ccccc4o3)[nH]c3ccccc23)cc1
3,8900 nM,CCCCCc1ccc(S(=O)(=O)NCCc2c(-c3ccc(OC)cc3)[nH]c3ccccc23)cc1
4,> 10000 nM,Cc1ccc(S(=O)(=O)NCCc2c(-c3cc4ccccc4o3)[nH]c3ccccc23)cc1
5,> 3000 nM,CCCCCc1ccc(S(=O)(=O)NCCc2c(-c3ccc(Cl)cc3)[nH]c3ccccc23)cc1
6,> 3000 nM,CCCCCc1ccc(S(=O)(=O)NCCc2c(-c3ccccc3)[nH]c3ccccc23)cc1
7,3500 nM,NNC(=O)c1ccc(S(=O)(=O)NCCc2c(-c3cc4ccccc4o3)[nH]c3ccccc23)cc1

# Biological target: T2, Polyunsaturated fatty acid lipoxygenase ALOX15
# Test: Inhibitory concentration against rabbit reticulocyte 15-lipoxygenase with substrate arachidonic acid
# Method in brief: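 Purified rabbit reticulocyte 15-LO, isolated from phenylhydrazine-treated rabbits, with arachidonic acid as the substrate. IC50 comes from a colorimetric read-out in which the 15-HPETE product oxidizes Fe²⁺ under mildly acidic conditions. Many values were also verified by the spectrophotometric diene-formation rate (A₂₃₄).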
row,IC50,Structure (SMILES)
1,164 nM,CCCCCc1ccc(S(=O)(=O)NCCc2c(-c3ccc(OC)cc3)[nH]c3ccccc23)cc1
2,78 nM,Cc1ccc(S(=O)(=O)NCCc2c(-c3cc4ccccc4o3)[nH]c3ccccc23)cc1
3,120 nM,CCCCCc1ccc(S(=O)(=O)NCCc2c(-c3ccc(Cl)cc3)[nH]c3ccccc23)cc1
4,140 nM,CCCCCc1ccc(S(=O)(=O)NCCc2c(-c3ccccc3)[nH]c3ccccc23)cc1
5,135 nM,NNC(=O)c1ccc(S(=O)(=O)NCCc2c(-c3cc4ccccc4o3)[nH]c3ccccc23)cc1
